Most compounds without a hit are left out; they make up all but 2.2% or so of the library.
MCL1 BIM primary – inhibitors of human MCL1 binding to BIM-BH3 peptide; inhibition, % at 10.9 µM; Q07820; GST-MCL1 / FITC-Bim-BH3 fluorescence polarization; AID 2057; 320,000 tested, 0.68% active;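 active means inhibition above the mean inhibition of all tested compounds plus 3 SD, set per campaign, cut at about 40% in these data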;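 further: 0% = DMSO wells and 100% = unlabeled Bim-BH3 peptide control; higher means more loss of mP so more displacement of Bim peptide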
RBBP9 inh – inhibitors of human serine hydrolase RBBP9. inhibition, % at 7.94 µM. AID 1515. O75884. recombinant RBBP9, FP-Rh probe fluorescence polarization. 220,000 tested, 0.2% active;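 active means inhibition above the campaign mean of all tested compounds plus 3 SD, cut at about 14% in these data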;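 further: plate controls were DMSO wells with RBBP9 for no effect and wells lacking RBBP9 protein for full effect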
Target sequence (O75884 whole entry, looked up): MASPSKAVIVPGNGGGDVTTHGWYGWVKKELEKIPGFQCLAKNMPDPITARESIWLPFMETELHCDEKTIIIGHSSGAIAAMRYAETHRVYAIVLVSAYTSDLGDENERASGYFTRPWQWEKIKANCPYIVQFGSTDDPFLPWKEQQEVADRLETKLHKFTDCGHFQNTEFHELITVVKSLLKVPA
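Measured by – fluorescence polarization · Test system – RBBP9 protein · Input – 2.5 µM RBBP9 dispensing solution, before mixing · Measure – percent inhibition from mP, scaled between DMSO and no-protein wells · Benchmarks – DMSO-treated enzyme wells and wells lacking RBBP9 · Times – preincubation 30 min plus labeling 45 min at 25 °C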
Mcl1-Bid inh – Mcl-1/Bid interaction inhibition; 220,000 tested, 0.97% active; AID 1021; Q07820; TR-FRET Mcl-1/Bid-Dy647 peptide binding, 1536-well; inhibition, % at 21.7 µM;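 active means compounds that cut the binding signal by more than half at the single screening dose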;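 further: His-tagged Mcl-1 with europium anti-His antibody binding Bid BH3 peptide; 0% = Mcl-1 plus peptide wells and 100% = peptide-only wells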
EBV gp42 inh – inhibitors of Epstein-Barr virus glycoprotein 42. inhibition, % (tested at 21.74 µM). Fluorescence polarization binding assay, mP read-out. 220,000 tested, 0.42% active. Q1HVG2. AID 1085; in the data active means inhibition above about 50%
Target sequence (Q1HVG2 whole entry, looked up): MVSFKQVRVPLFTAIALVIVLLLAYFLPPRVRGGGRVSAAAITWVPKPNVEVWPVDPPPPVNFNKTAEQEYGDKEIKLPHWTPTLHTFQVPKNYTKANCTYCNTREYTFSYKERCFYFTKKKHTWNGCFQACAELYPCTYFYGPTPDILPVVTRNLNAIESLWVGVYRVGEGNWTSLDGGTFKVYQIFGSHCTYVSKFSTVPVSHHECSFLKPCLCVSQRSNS
Mcl1 Noxa PPI – Mcl-1/Noxa interaction inhibition | Q07820 | TR-FRET Mcl-1/Noxa peptide binding, 2 h | inhibition, % at 21.7 µM | 220,000 tested, 1.5% active | AID 1022;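 active means compounds that cut the protein-peptide binding signal by more than 50% relative to plate controls in a single-dose test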;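 further: His-tagged Mcl-1 with rhodamine Noxa BH3 peptide and terbium anti-His antibody; 0% = Mcl-1 plus Noxa peptide wells and 100% = peptide-only wells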
Bim-Mcl-1 – inhibitors of Bim-Mcl-1 interaction, human | Q07820 | Bead-based flow cytometry, Bim peptide-Mcl-1 binding | inhibition, % at 10 µM | 190,000 tested, 0.1% active; in the data active means inhibition above about 40%;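 further: 0% = no compound tracer wells and 100% = peptide blocker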
Starred values were filed as active, the others as inactive; x = no result shown.

SMILES	MCL1 BIM primary	RBBP9 inh	Mcl1-Bid inh	EBV gp42 inh	Mcl1 Noxa PPI	Bim-Mcl-1
Cc1ccc(C(=O)OCC(=O)Nc2ccccc2)cc1NC(=O)c1ccco1	-9	-8	-11	-15	-7	-7
COc1ccc(N2CCN(C(CNS(=O)(=O)c3ccc4c(c3)OCCO4)c3ccco3)CC2)cc1 (configuration not stated)	-2	4	-29	-3	27	52*
O=C(CSc1nc(-c2ccccc2)nc2c1Cc1ccccc1O2)Nc1ccccc1	3	-11	5	-5	-9	-1
CCCN1CCC(NC23CC4CC(CC(C4)C2)C3)CC1	8	x	x	x	x	x
Cc1c(Cl)cccc1NCC(=O)NN=C1CCCC1	4	0	-7	-7	15	0
CCOC(=O)c1c(-c2ccccc2)csc1NC(=S)NC	2	-6	-58	1	55*	-11
Cc1cc(C=C2C(=O)c3ccccc3C2=O)c(C)n1-c1ccccc1	-3	-5	-42	57*	5	0
COc1ccc(CCNC(=O)c2ccc(Cl)cc2Cl)cc1OC	-3	-6	83*	-12	-1	-2
O=C(COC(=O)c1ccccn1)NC1CCCCC1	8	-3	2	-6	3	66*
Cc1ccccc1CN1CCN(C(C)C(=O)NNC(=O)c2ccc(F)cc2)CC1 (configuration not stated)	-4	x	x	x	x	x
CCCCC(=Nc1ccc(N)cc1)C1=C(O)C(C(=O)OC)C(C)(C)CC1=O (configuration not stated)	32	12	-39	-10	14	0
CC(=O)N1CCN(c2ccc(Nc3ncnc4c3oc3ccccc34)cc2)CC1	-1	-5	20	1	68*	2
COc1ccc(OC)c(CNC(=O)C(C)n2nc(C)c3c(C)n(-c4ccccc4)nc3c2=O)c1 (configuration not stated)	-3	x	x	x	x	x
O=C(COc1ccc(-c2nnco2)cc1)NC1CCCc2ccccc21 (configuration not stated)	1	-3	60*	-6	10	5
COC(=O)c1cc2sc(Cl)cc2n1CC(=O)Nc1ccc(OC)c(OC)c1OC	-3	-8	1	-19	5	2
Cc1c(C(=O)Nc2ccc(-c3nnc4n3CCCCC4)cc2)oc2ccc(Br)cc12	-22	-10	-15	-8	13	0
CCOC(=O)c1c(S(=O)(=O)N(C)C2CCCCC2)c(C)n(C)c1C	5	x	x	x	x	x
CC(C)(C)C(=O)NC1CCN(S(C)(=O)=O)CC1	-3	-7	58*	-16	40	-2
COc1ccc(N2CCN(C(=O)NC3CCCCC3)CC2)cc1	-1	-10	-33	-11	16	0
CC(=O)c1ccc(NC(=O)CSc2ccsc2[N+](=O)[O-])cc1	x	-8	-35	51*	87*	-2
COc1ccccc1-c1nnc(NC(=O)c2ccc3c(c2)OCO3)s1	-2	-4	63*	-2	14	-2
Cc1cc(Cl)ccc1-n1c(-c2cccnc2)n[nH]c1=S	-7	-5	-93	-12	59*	x
O=C(N/N=C/c1cccs1)c1ccc(-n2cccc2)cc1	10	-6	-33	-3	26	-1
O=c1nc2s/c(=C\c3ccc(-c4ccccc4[N+](=O)[O-])o3)c(=O)n2nc1-c1ccccc1	x	-6	-36	176*	96*	3
Cc1cccc(OCC(=O)Nc2ccc(N3CCCC3)cc2)c1C	14	x	-24	-20	62*	20
SMILES	MCL1 BIM primary	RBBP9 inh	Mcl1-Bid inh	EBV gp42 inh	Mcl1 Noxa PPI	Bim-Mcl-1
C#CCOCCOCCOCCNc1nc(N2CCN(C(=O)[C@H]([C@@H](C)CC)n3cc([C@@H](N)CC(C)C)nn3)CC2)nc(N2CCN(C(=O)[C@H](Cc3ccc(O)cc3)n3cc([C@@H](N)CC(C)C)nn3)CC2)n1	7	-2	60*	-4	21	-2
COc1ccc(/C=N/Nc2nc(-c3cccnc3)nc3ccccc23)c(OC)c1	-4	-12	54*	-42	35	x
Cc1ccc(Cl)c(OCCCCN(C)Cc2ccccc2)c1	-3	1	52*	4	16	-4
CCCNC(=O)N1CCN(S(=O)(=O)c2ccc3c(c2)OCCO3)CC1	5	x	x	x	x	x
CCOc1ccc(CCNC(=O)COC(=O)c2sccc2C)cc1OCC	-8	x	x	x	x	x
CCCCCCCC/C=C\CCCCCCCC(=O)O	4	x	-74	-12	63*	x

Compound activity from PubChem BioAssay.
